Converted amounts (≈) assume the structure as drawn.
tested on: Mycobacterium tuberculosis; test: Antimicrobial activity against multidrug-resistant Mycobacterium tuberculosis C110/09 after 4 weeks; format: functional; settings: C110/09, 672 h
Procedure, shortened: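 L-J proportion method against an MDR clinical isolate resistant to rifampicin, pyrazinamide and isoniazid. Drug in 64, 128 and 256 µg mL-1 dilutions in LJ medium slants, set overnight. Inoculated with 4 mg mL-1 suspension by 3 mm loop, 37 °C, 4 weeks. MIC is the lowest concentration fully inhibiting growth, by CFU versus controls (medium, inoculated, DMSO). Three independent determinations.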

| Compound | MIC [µg/mL] |
| --- | --- |
| CCc1ccc(C2C(C(=O)Nc3ccccc3)=C(C)NC(C)=C2C(=O)Nc2ccccc2)cc1 | > 256 |
| CC1=C(C(=O)Nc2ccc(C)cc2)C(c2ccccn2)C(C(=O)Nc2ccc(C)cc2)=C(C)N1 | > 256 |
| CC1=C(C(=O)Nc2ccc(C)cc2)C(c2ccc[nH]2)C(C(=O)Nc2ccc(C)cc2)=C(C)N1 | 128 (≈ 291 µM) |
| CC1=C(C(=O)Nc2ccccc2C)C(c2ccccn2)C(C(=O)Nc2ccccc2C)=C(C)N1 | 256 (≈ 566 µM) |
| NC(=O)c1cnccn1 [PYRAZINAMIDE] | 128 (≈ 1040 µM) |
